Reference: ChEMBL document CHEMBL3102739, “Synthesis and antiproliferative activity of conformationally restricted 1,2,3-triazole analogues of combretastatins in the sea urchin embryo model and against human cancer cell lines” (Bioorg Med Chem, 2014)

Tests used:
[1] = tested on: Paracentrotus lividus; test: Antimitotic activity against sea urchin embryo free-swimming blastula model assessed as embryo spinning compound treated at 8 to 10 hrs post-fertilization measured after 0.25 to 20 hrs; format: functional, Blastula stage
[2] = tested on: Paracentrotus lividus; test: Antimitotic activity against sea urchin embryo model assessed as cleavage alteration of fertilized egg compound treated at 8 to 20 mins post-fertilization and 45 to 55 mins prior to first mitotic cycle completion measured 2.5 to 5.5 hrs post-fertilization; format: functional
Method in brief: (§1)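 Fertilized eggs are exposed 8–20 min after fertilization to 2-fold decreasing concentrations. Stocks are 10 mM in DMSO, then diluted 10-fold in 95% EtOH; final DMSO is at most 0.05% and EtOH at most 1%. Embryos are kept as a monolayer, up to 2000 embryos/mL, in filtered seawater at room temperature. The value is the threshold concentration giving cleavage alteration, embryo death before hatching or full mitotic arrest. Duplicates were run.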

[3] = tested on: Paracentrotus lividus; test: Antimitotic activity against sea urchin embryo model assessed as cleavage arrest of fertilized egg compound treated at 8 to 20 mins post-fertilization and 45 to 55 mins prior to first mitotic cycle completion measured 2.5 to 5.5 hrs post-fertilization; format: functional; method in brief: as §1
[4] = Growth inhibition of human NCI60 cells at 10 uM after 48 hrs by SRB assay; format: functional; conditions: NCI60, 48 h, values are per cent of control

Compound	EC [1] [µM]	EC [2] [µM]	EC [3] [µM]	growth, % of control at 10 µM [4] [%]
COc1ccc(-n2nnc(C#N)c2-c2cc(OC)c(OC)c(OC)c2)cc1	>4	1	>4	–
COc1ccc(-n2nnc(N)c2-c2cc(OC)c(OC)c(OC)c2)cc1	>4	4	>4	90.1
COc1ccc(/C=C\c2cc(OC)c3c(c2)OCO3)cc1O [Combretastatin A-2]	0.05	0.002	0.01	–
COc1ccc(-c2c(C#N)nnn2-c2cc(OC)c(OC)c(OC)c2)cc1	>4	>4	>4	–
COc1cc(-c2c(C#N)nnn2-c2cccc(Cl)c2)cc(OC)c1OC	>5	0.5	2	92.6
COc1ccc(-n2nnc(C#N)c2-c2cccc(OC)c2)cc1	5	0.2	1	–
Clc1cccc(-n2nncc2-c2ccccc2)c1	>4	>4	>4	–
O=C(O)c1nnn(-c2cccc(Cl)c2)c1-c1ccccc1	>4	>4	>4	–
COc1cc(-c2c(C#N)nnn2-c2cc(OC)c(OC)c(OC)c2)cc(OC)c1OC	>4	>4	>4	98.8
COc1ccc(-c2c(C(N)=O)nnn2-c2cc(OC)c(OC)c(OC)c2)cc1	>4	>4	>4	101
